# Data: ChEMBL document CHEMBL3351594, “Cytotoxic dimeric epipolythiodiketopiperazines from the ascomycetous fungus Preussia typharum” (J Nat Prod, 2014)
# Tests used:
# IGROV-1 = assay: Cytotoxicity against human IGROV1 cells by SRB method; format: functional
# How it was run: (§1)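 NCI-60 in vitro drug screening panel. Values are the molar concentrations giving 50% growth inhibition (GI50) and total growth inhibition (TGI).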
# NCI-H460 = assay: Cytotoxicity against human NCI-H460 cells by SRB method; format: functional; how it was run: as §1
# NCI-H23 = assay: Cytotoxicity against human NCI-H23 cells by SRB method; format: functional; how it was run: as §1
# T47D = assay: Cytotoxicity against human T47D cells by SRB method; format: functional
# How it was run: (§2)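 NCI-60 in vitro screen panel of human tumor lines; GI50 (molar concentration giving 50% growth inhibition) and TGI (total growth inhibition) taken from dose–response data.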
# Mus musculus = assay: Toxicity in athymic nude mouse xenografted with human UACC62 cells assessed as rapid and persistent weight loss at 10 mg/kg, ip; format: organism-based, UACC-62; parameters: dose 10 mg/kg, route intraperitoneal; conditions: in vivo
# [1] = Cytotoxicity against human UACC257 cells by SRB method; format: functional; how it was run: as §2
# SK-MEL-28 = assay: Cytotoxicity against human SK-MEL-28 cells by SRB method; format: functional; how it was run: as §1
# NCI-H226 = assay: Cytotoxicity against human NCI-H226 cells by SRB method; format: functional; how it was run: as §1
# [2] = Cytotoxicity against human PC3 cells by SRB method; format: functional; how it was run: as §1
# [3] = Cytotoxicity against human UACC62 cells assessed as inhibition of colony formation at 5 nM incubated for 4 hrs followed by compound washout measured after 14 days relative to vehicle-treated control; format: functional; conditions: UACC-62
# How it was run: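 Clonogenic test: 600 UACC-62 cells (RPMI1640, 10% FBS, gentamicin) adhered, exposed 4 h to vehicle (DMSO) or compound, washed with DPBS, fresh medium, grown 14 days; fixed, 0.5% crystal violet in 10% methanol, colonies counted; duplicate/triplicate, n = 2–4 experiments; one-way ANOVA with Dunnett's vs vehicle.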
# HT-29 = assay: Cytotoxicity against human HT-29 cells by SRB method; format: functional; how it was run: as §1
# [4] = read-out: LC50 (the source's name)
compound,measurement,setting,value
CC(C)[C@@]12SS[C@]3(C(=O)N1C)[C@@H](O)[C@]1(C45c6ccccc6N[C@H]4N4C(=O)[C@@]6(CO)SS[C@@]4(C(=O)N6C)[C@H]5O)c4ccccc4N[C@@H]1N3C2=O (some centres undefined),GI50,IGROV-1,24.5 nM
same,TGI,IGROV-1,100 nM
same,CC50,IGROV-1; [4],339 nM
same,GI50,NCI-H460,20.9 nM
same,TGI,NCI-H460,75.9 nM
same,CC50,NCI-H460; [4],246 nM
same,GI50,NCI-H23,16.2 nM
same,TGI,NCI-H23,56.2 nM
same,CC50,NCI-H23; [4],234 nM
same,GI50,T47D,9.1 nM
same,TGI,T47D,26.3 nM
same,CC50,T47D; [4],102 nM
same,Activity,Mus musculus,5%
same,GI50,[1]; UACC-257,8.7 nM
same,TGI,[1]; UACC-257,19.5 nM
same,CC50,"[1]; UACC-257, read-out: LC50 (the source's name)",43.7 nM
same,GI50,SK-MEL-28,12.6 nM
same,TGI,SK-MEL-28,38 nM
same,CC50,SK-MEL-28; [4],135 nM
same,GI50,NCI-H226,10 nM
same,TGI,NCI-H226,24 nM
same,CC50,NCI-H226; [4],72.4 nM
same,GI50,[2]; PC-3,15.5 nM
same,TGI,[2]; PC-3,60.3 nM
same,CC50,"[2]; PC-3, read-out: LC50 (the source's name)",209 nM
same,inhibition at 0.005 µM,[3],38%
same,GI50,HT-29,5.6 nM
same,TGI,HT-29,13.5 nM
same,CC50,HT-29; [4],32.4 nM
